Compound activity (PubChem BioAssay)
A selection: hits, their analogues and other compounds. The true share with any hit is near 1.7%.
ARNT-TACC3 inh – disrupts binding between human ARNT and TACC3 | Q9Y6A5 | actives 0.66% (n = 390,000) | inhibition, % at 9.99 µM | AlphaScreen His-ARNT PAS-B/GST-TACC3 binding, luminescence; TACC3 fragment carries E629A point mutation | AID 623870;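 active = mean inhibition of replicates at least 50% and at least half of replicates each reaching 50%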;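 note: 0% = complete ARNT plus TACC3 wells and 100% = ARNT alone without TACC3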
CAL PDZ FP-1 – inhibitors of human CAL PDZ peptide binding | Q9HD26 | purified CAL PDZ, TMR-peptide fluorescence polarization, 1 h | inhibition, % at 24.9 µM | actives 0.92% (n = 300,000) | AID 602252;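 active = mean inhibition of at least 30% with at least half of replicates also reaching 30%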;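 note: 0% = DMSO neutral control and 100% = excess unlabeled competitor peptide PRC23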
F508del corr – correctors of CFTR F508del function in bronchial epithelial cells; actives 0.36% (n = 350,000); AID 720511; activity (quench increase), % at 7.58 µM; CFBE cells, YFP halide quenching; stimulated with forskolin plus potentiator P3; % fluorescence drop versus neutral controls;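 active = mean added fluorescence quench of at least 8% versus neutral control, with both replicates also reaching 8%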;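 note: cells transiently co-express mutant CFTR-F508del with the halide-sensitive YFP; corrector assay measuring rescue of mutant channel to the surface after 24 h compound exposure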
miR-122 sensor – miR-122 inhibition in Huh7 cells. activation (reporter increase), % at 12.5 µM. Huh7 miR-122 Renilla luciferase sensor, 48 h; neutral wells = 0, positive control = 100. actives 0.3% (n = 340,000);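 active = mean replicate activation score at least 90 and every replicate individually at or above 90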;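 note: higher luciferase means less miR-122 activity so hits act as miR-122 inhibitors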
PGC1a acetyl inh – modulators of PGC1a acetylation; U2OS PGC1a acetylation, AlphaScreen anti-acetyl-lysine; with virally co-expressed GCN5 acetyltransferase; inhibition, % at 15.6 µM; actives 0.17% (n = 350,000);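 active = every replicate shows inhibition of at least 40%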;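 note: 0% = neutral control wells and 100% = positive control wells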
CAL PDZ FP-2 – human CAL PDZ-peptide interaction inhibition; AID 504414; actives 0.02% (n = 330,000); purified CAL PDZ, TMR-peptide fluorescence polarization, 1 h; inhibition, % at 20 µM;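 active = highest replicate inhibition of at least 40%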;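 note: plate controls were DMSO neutral control wells for no effect and unlabeled competitor peptide control wells for full effect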
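material = purified tagged CAL PDZ domain construct (CerCALP) | compound dosing = 20 µM, one dose | times = 1 h at RT | measured by = fluorescence polarization from S- and P-plane intensities, G-factor corrected | read-out = inhibition from polarization loss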
AlphaScreen ctr – AlphaScreen artifact in ARNT/TACC3 counter-screen; shares compounds with ARNT-TACC3 inh; His-ARNT PASB-GST AlphaScreen artifact counter-screen, luminescence; AC50, µM (top dose mostly 68 µM), for inactives: at the top dose activity change, negative = signal decrease; actives 50% (n = 1,200);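 active = every separate test run was called active for a drop in luminescence, with AC50 within twice the top valid dose, actives reach about 71 µM in these data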
Numbers without * were called inactive; . = no result given; ! = a repeat was not active; [ ] = remark or other dose.

SMILES	ARNT-TACC3 inh	CAL PDZ FP-1	F508del corr	miR-122 sensor	PGC1a acetyl inh	CAL PDZ FP-2	AlphaScreen ctr
O=C(C#Cc1ccccc1)Nc1ccc(F)cc1	-1	-5	1	-6	15	0	.
C[C@@H]1CN([C@@H](C)CO)C(=O)c2cc(NC(=O)Nc3ccc(C(F)(F)F)cc3)ccc2O[C@@H](C)CCCCO[C@H]1CN(C)C(=O)Nc1cccc2ccccc12	-3	.	1	7[16.7 µM]	3	.	.
Cc1ccc(NC(=O)c2nc[nH]c2C(=O)Nc2ccccc2F)cc1	.	.	3	1	.	.	.
COCCCNC(=S)Nc1ccc(OC(F)F)cc1C	-1	0	-2	2	.	-3	.
C[C@@H]1CCCCO[C@@H](CN(C)S(=O)(=O)c2cn(C)cn2)[C@@H](C)CN([C@H](C)CO)C(=O)c2cc(NS(=O)(=O)c3cn(C)cn3)ccc2O1	-14	.	0	34[16.7 µM]	1	.	.
CC(=O)NC(c1ccco1)c1cc(F)c2cccnc2c1O (stereo not given)	58*	-1	1	.	.	-1	45µM*
C[C@H]1CN([C@@H](C)CO)C(=O)c2cc(NC(=O)Nc3ccc(F)cc3)ccc2O[C@@H]1CN(C)S(=O)(=O)c1cn(C)cn1	.	.	1	2[16.7 µM]	3	.	.
CCCc1cc(=O)oc2cc(C)cc(OCC(=O)NCc3ccccn3)c12	3	-2	-3	-10	-16	-2	.
Brc1ccc(-c2csc(N3CCC(c4ccccc4)C3)n2)cc1 (stereo not given)	9	0	.	5	.	-1	.
COc1ccccc1OCc1nc(C#N)c(NCCCn2ccnc2)o1	34*	11	1	0	1	1	-10%
CO[C@H]1CN(C)C(=O)c2cc(NC(=O)C3CCOCC3)ccc2OC[C@@H](C)N(Cc2nccs2)C[C@H]1C	-11	.	1	.	-2	.	.
C[C@@H]1CN([C@@H](C)CO)C(=O)c2cc(NC(=O)CCCN(C)C)ccc2O[C@H]1CN(C)Cc1ccc(C(=O)O)cc1	-5	.	-3	-1[16.7 µM]	-2	.	.
Cc1noc(C)c1NC(=O)Nc1cccc2c1O[C@H](CN(C)C(=O)Nc1cccc3ccccc13)[C@H](C)CN([C@H](C)CO)C2=O	6	.	2	-7[16.7 µM]	4	.	.
COc1cccc(NC(=O)N2CC(=O)N3[C@H](C2)[C@H](c2ccc(C4=CCCC4)cc2)[C@@H]3CO)c1	.	.	-1	.	-12	.	.
Fc1ccc(/C=N/Nc2ncnc3nc[nH]c23)cc1F	52*	.	3	-6	-21	-3	-11%
COC(=O)c1ccc(C(=O)O)nc1	53*	-3	-1	.	.	0	-15%
CCOC(=O)Cc1nnc(NC(=O)c2ncn[nH]2)s1	69*	-3	.	1	2	0	-8%
C[C@@H]1CN([C@@H](C)CO)C(=O)c2cc(NC(=O)Nc3ccc4c(c3)OCO4)ccc2O[C@@H]1CN(C)Cc1ccc(C(=O)O)cc1	2	.	-1	7[16.7 µM]	3	.	.
Nc1nc(-c2ccccn2)nc(N)c1Cc1ccccc1F	67*	3	-5	10	16	-2	22µM*
O=C(N[C@@H]1CC[C@H](CCn2cc(-c3ccccn3)nn2)O[C@H]1CO)c1ccc(F)cc1	43*	.	1	.	-9	.	43µM*
COc1ccc(COC[C@]23NC(=S)N(C(=O)c4ccccc4)[C@H](c4ccccc4O2)[C@H]3CO[Si](C)(C)C(C)(C)C)cc1	.	.	-2	.	2	.	.
c1ccc(-c2nnc(-c3ccccn3)nc2N2CCC(N3CCOCC3)CC2)cc1	.	.	.	.	.	.	0.92µM*
Cc1cc(C)c(C#N)c(Nc2ccccc2C)n1	-5	-4	-1	4	-6	-1	.
CCCCCc1cc(=O)oc2c(C(CCN(CC)CC)c3ccc(N(C)C)cc3)c(OC)cc(OC)c12 (stereo not given)	50*	3	-2	-11	5	1	12µM*
Cc1ccn2c(Nc3ccccc3C)c(-c3ccccn3)nc2c1	70*	-2	5	18	5	0	21µM*
SMILES	ARNT-TACC3 inh	CAL PDZ FP-1	F508del corr	miR-122 sensor	PGC1a acetyl inh	CAL PDZ FP-2	AlphaScreen ctr
COc1ccc(NC(=O)N[C@@H]2CC[C@H](CCn3cc(-c4ccccn4)nn3)O[C@@H]2CO)cc1	63*	.	-1	-6[16.7 µM]	-9	.	51µM*
NC(=O)c1[nH]cnc1N	69*!	-5	-3	-2	-7	0	-7%
Cc1cccc(C(=O)Nc2nnc(-c3ccco3)o2)c1	56*	20	.	.	.	-2	-35%
COC(=O)C(CC#Cc1ccc2c(c1)[C@]1(C(=O)N2)[C@H](c2ccc(OCCO)cc2)N2[C@H](c3ccccc3)[C@H](c3ccccc3)OC(=O)[C@H]2[C@@H]1C(=O)N1CCCCCCC1)C(=O)OC	63*	.	3	.	5	.	-34%[38 µM]
COc1ccc2c3c(n(C)c2c1)[C@@H](CO)N(C(=O)CC1CC1)CC31CN(C(=O)C2CC2)C1	.	.	1	.	-6	.	.
C[C@H](CO)N1C[C@H](C)[C@@H](CN(C)Cc2ccc(-c3ccccc3)cc2)Oc2ccc(NC(=O)Nc3cccc4ccccc34)cc2C1=O	4	.	4	-14[16.7 µM]	-7	.	.
COc1ccc(NC(=O)N2CC(=O)N3[C@@H](CO)[C@H](c4ccc(C#CCC5CCCC5)cc4)[C@@H]3C2)cc1	.	.	2	.	-3	.	.
Cc1ccc(C)c(S(=O)(=O)N2CCN(Cc3ccc(O)c4ncccc34)CC2)c1	54*	.	6	-3	38	0	17µM*
O=C(NN=C(c1ccccc1)c1ccccn1)c1ccccc1	57*	0	6	.	.	-1	-21%
COc1cccc(-c2coc3c(C)c4oc(=O)c(CC(=O)O)c(C)c4cc23)c1	14	-8	.	1	-1	-8	.
O=C(Nc1ccccc1C(=O)Nc1ccccc1C(=O)O)c1ccccc1	74*	-6	1	2	.	-3	26µM*
C/C(=N\NC(=O)C(c1ccccc1)c1ccccc1)c1ccc(O)cc1	60*	-3	-3	3	.	1	-15%
COc1cccc(NC(=O)C2CCN(S(=O)(=O)c3ccc4c(c3)OCCO4)CC2)c1	1	.	.	5	3	-2	.
COc1ccc2c3c([nH]c2c1)[C@H](CO)N(CC1CC1)CC31CN(C(=O)c2cccc(F)c2)C1	.	.	-1	.	0	.	.
COc1ccc(NC(=O)CSc2ccc3nnc(-c4ccccn4)n3n2)cc1	66*	.	-1	.	.	-2	-17%
c1ccc(-c2csc(Nc3nc(-c4ccccn4)nnc3-c3ccccc3)n2)cc1	.	.	.	.	.	.	2.2µM*
c1ccc(-c2cccc(CNc3nc(-c4ccccn4)nnc3-c3ccccc3)c2)cc1	.	.	.	.	.	.	7.1µM*
O=[N+]([O-])c1cccc2ccc(/C=C/c3ccc(Cl)cc3)nc12	14	1	-2	.	.	0	.
c1ccc(-c2nnc(-c3ccccn3)nc2N2CCN(c3ccncc3)CC2)cc1	.	.	.	.	.	.	2.1µM*
